In ChEMBL document CHEMBL5321236, “Fluoro-labelled sp2-iminoglycolipids with immunomodulatory properties” (Eur J Med Chem, 2023):
Calls of active or inactive are those of the source. The calls are words filed in the database; no cut-off is given here.

Key:
HeLa [1] = assay: Induction of morphological changes in human HeLa cells assessed as production of filmy bubbles at 20 uM measured after 12 hrs by imaging based analysis; format: functional, cell-based
In short: (§1)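 HeLa and SW1573 seeded at 100,000 cells/dish. After 24 h, medium switched to phenol-red-free RPMI 1640 and 20 μM added. Label-free holotomographic 3D live imaging of a 236 × 236 μm field, 10–20 cells initially, every 3 min for 15 h. Average dry mass density measured per cell at each cycle; morphology scored against untreated cells.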

HeLa [2] = assay: Induction of morphological changes in human HeLa cells assessed as signal transition to necrotic stage at 20 uM measured after 12 hrs by imaging based analysis; format: functional, cell-based; in short: as §1
HeLa [3] = assay: Induction of morphological changes in human HeLa cells assessed as increase in cell shrinkage at 20 uM measured after 12 hrs by imaging based analysis
HeLa [4] = assay: Induction of morphological changes in human HeLa cells assessed as membrane rupture at 20 uM measured after 12 hrs by imaging based analysis; format: functional, cell-based; in short: as §1
SW1573 [5] = assay: Inhibition of colony formation in human SW1573 cells assessed as reduction in number of colonies at GI50 concentration measured after 7 days by crystal violet staining based analysis; format: functional, cell-based; settings: time 7.0 day
In short: (§2)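 HeLa and SW1573 seeded at 400 cells/well, dosed next day at GI50/3 and GI50 for the given line. Exposed seven days, fixed in methanol, stained with 0.5% w/v crystal violet. Colonies counted by automatic image segmentation.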

SW1573 [6] = assay: Growth inhibition of human SW1573 cells measured after 48 hrs by SRB colorimetric assay; format: functional
In short: (§3)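 NCI-based protocol with sulforhodamine B read-out. Seeded 2500 (A549, HBL-100, HeLa, SW1573), 5000 (T-47D, WiDr, SW1573/P-gp) or 7000 (BJ-hTERT) cells/well. Exposed 48 h to serial decimal dilutions, 0.001–100 μM, from 40 mM DMSO stock. GI50 by NCI formulas; mean of three or more experiments ± SD.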

A549 = assay: Growth inhibition of human A549 cells measured after 48 hrs by SRB colorimetric assay; format: functional; in short: as §3
hTERT-BJ = assay: Growth inhibition of human hTERT-BJ cells measured after 48 hrs by SRB colorimetric assay; format: functional
In short: as §3, with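 “read-out. Cells grown in RPMI 1640 with 5% FBS and 1 mM glutamine at 37 °C, 5% CO₂.” for “read-out.”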

T47D = assay: Growth inhibition of human T47D cells measured after 48 hrs by SRB colorimetric assay; format: functional; in short: as §3
HeLa [7] = assay: Induction of morphological changes in human HeLa cells at 20 uM measured after 12 hrs by imaging based analysis
BV-2 [8] = assay: Antiinflammatory activity in mouse BV-2 cells assessed as restoration of […] expression level at 10 uM incubated for 24 hrs with LPS stimulation by qRT-PCR analysis; format: functional, cell-based
In short: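 Bv.2 microglia stimulated with LPS 200 ng/mL with or without compound at 10 μM for 24 h. Arg1 mRNA measured by qRT-PCR, Actinb as housekeeping gene, 2^-ΔΔCT method, fold change relative to basal. n ≥ 4 independent experiments in triplicate.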

HBL-100 = assay: Growth inhibition of human HBL-100 cells measured after 48 hrs by SRB colorimetric assay; format: functional; in short: as §3
HeLa [9] = assay: Inhibition of colony formation in human HeLa cells assessed as reduction in number of colonies at GI50 concentration measured after 7 days by crystal violet staining based analysis; format: functional, cell-based; settings: time 7.0 day; in short: as §2
SW1573 [10] = assay: Growth inhibition of human SW1573 cells measured after 48 hrs in absence of verapamil by SRB colorimetric assay; format: functional
In short: as §3, with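 “read-out. Cells grown in RPMI 1640 with 5% FBS and 1 mM glutamine at 37 °C, 5% CO₂.” for “read-out.”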

BV-2 [11] = assay: Antiinflammatory activity in mouse BV-2 cells assessed as reduction of LPS induced nitrites at 10 uM preincubated for 3 hrs followed by LPS stimulation and measured after 24 hrs by Griess method; format: functional, cell-based; settings: time 27.0 hrs
In short: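 Bv.2 microglia at 70% confluence, pre-treated 3 h at 10 μM in serum-free medium, then LPS 200 ng/mL for 24 h. Nitrite in the medium measured by Griess (1% sulphanilamide, 0.1% NEDA in acid), absorbance 548 nm, expressed as fold change over basal. n ≥ 4 independent experiments in triplicate, mean ± SEM.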

SW1573 [12] = assay: Growth inhibition of human SW1573 cells overexpressing P-glycoprotein measured after 48 hrs in absence of verapamil by SRB colorimetric assay; format: functional
In short: as §3, with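 “read-out. Cells grown in RPMI 1640 with 5% FBS and 1 mM glutamine at 37 °C, 5% CO₂.” for “read-out.”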

SW1573 [13] = assay: Inhibition of colony formation in human SW1573 cells assessed as reduction in colony size at GI50 concentration measured after 7 days by crystal violet staining based analysis; format: functional, cell-based; settings: time 7.0 day; in short: as §2
SW1573 [14] = assay: Inhibition of colony formation in human SW1573 cells assessed as reduction in colony size at one third of GI50 concentration measured after 7 days by crystal violet staining based analysis; format: functional, cell-based; settings: time 7.0 day; in short: as §2
HeLa [15] = assay: Induction of morphological changes in human HeLa cells assessed as release of cellular content at 20 uM measured after 12 hrs by imaging based analysis; format: functional, cell-based; in short: as §1
HeLa [16] = assay: Induction of morphological changes in human HeLa cells assessed as cell shrinkage at 20 uM measured after 5 hrs by microscopy based analysis; format: functional; in short: as §1
SW1573 [17] = assay: Induction of morphological changes in human SW1573 cells assessed as increase in average dry mass density at 20 uM measured after 15 hrs by imaging based analysis; format: functional, cell-based; in short: as §1
HeLa [18] = assay: Induction of morphological changes in human HeLa cells assessed as decrease in cell volume at 20 uM measured after 5 hrs by microscopy based analysis; format: functional; in short: as §1
SW1573 [19] = assay: Induction of morphological changes in human SW1573 cells assessed as decrease in cell volume at 20 uM measured after 5 hrs by microscopy based analysis; format: functional; in short: as §1
BV-2 [20] = assay: Protection against LPS induced inflammation in mouse BV-2 cells assessed as decrease in Tnf-alpha mRNA expression at 10 uM incubated for 24 hrs with LPS stimulation by qRT-PCR analysis
BV-2 [21] = assay: Protection against LPS induced inflammation in mouse BV-2 cells assessed as decrease in IL1-beta mRNA expression at 10 uM incubated for 24 hrs with LPS stimulation by qRT-PCR analysis
[22] = target: Mitogen-activated protein kinase 14 (Mus musculus) (UniProt P47811); assay: Inhibition of LPS-stimulated p38 alpha phosphorylation in mouse BV-2 cells at 10 uM measured after 30 mins by Western blot analysis; format: cell-based
In short: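 Bv.2 cells exposed with or without LPS for 15–90 min. Protein extracts run on SDS-PAGE, blotted to PVDF, probed with anti-phospho-p38α MAPK and anti-total p38α MAPK (1:1000), ECL detection. Quantified by densitometry, mean ± SEM, n = 3.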

SW1573 [23] = assay: Induction of morphological changes in human SW1573 cells assessed as cell shrinkage at 20 uM measured after 5 hrs by microscopy based analysis; format: functional; in short: as §1

Sequence of Mitogen-activated protein kinase 14 (Mus musculus) (P47811 whole entry): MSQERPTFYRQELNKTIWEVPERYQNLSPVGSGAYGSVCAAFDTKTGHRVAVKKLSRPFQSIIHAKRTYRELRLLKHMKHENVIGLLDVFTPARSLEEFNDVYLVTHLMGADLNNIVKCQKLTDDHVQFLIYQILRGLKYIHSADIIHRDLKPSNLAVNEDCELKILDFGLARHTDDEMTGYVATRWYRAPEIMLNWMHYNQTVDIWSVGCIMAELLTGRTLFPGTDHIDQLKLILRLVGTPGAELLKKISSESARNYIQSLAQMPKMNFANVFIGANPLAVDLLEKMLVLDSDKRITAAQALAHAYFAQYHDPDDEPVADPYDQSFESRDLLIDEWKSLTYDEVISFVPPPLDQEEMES

With CCCCCCCCCCCCS(=O)(=O)[C@@H]1[C@H](F)[C@@H](O)[C@H](O)[C@H]2COC(=O)N21 as the molecule, how does the Activity (HeLa [1]) read?
Its Activity is “Active”.

And the Activity (HeLa [2])?
Its Activity is “Active”.

What about the Activity (HeLa [3]) of the same molecule?
The Activity was “Active”.

What about the Activity (HeLa [4]) of the same molecule?
Its Activity is “Active”.

What about the inhibition (SW1573 [5]) of the same molecule?
The inhibition was “Active”.

What about the GI50 (SW1573 [6]) of the same molecule?
The GI50 was 9.1 µM.

And the GI50 (A549)?
Its GI50 is 4.6 µM.

What about the GI50 (hTERT-BJ) of the same molecule?
Its GI50 is 32 µM.

And the GI50 (T47D)?
The GI50 was 18 µM.

And the Activity (HeLa [7])?
The Activity was “Active”.

What about the Activity (BV-2 [8]) of the same molecule?
The Activity was “Active”.

And the GI50 (HBL-100)?
Its GI50 is 19 µM.

And the inhibition (HeLa [9])?
The inhibition was “Active”.

And the GI50 (SW1573 [10])?
The GI50 was 3.3 µM.

What about the Activity (BV-2 [11]) of the same molecule?
The Activity was “Active”.

What about the GI50 (SW1573 [12]) of the same molecule?
Its GI50 is 5.3 µM.

And the inhibition (SW1573 [13])?
The inhibition was “Active”.

What about the inhibition (SW1573 [14]) of the same molecule?
Its inhibition is “Active”.

And the Activity (HeLa [15])?
Its Activity is “Active”.

What about the Activity (HeLa [16]) of the same molecule?
The Activity was “Active”.

And the Activity (SW1573 [17])?
Its Activity is “Active”.

And the Activity (HeLa [18])?
The Activity was “Active”.

And the Activity (SW1573 [19])?
Its Activity is “Active”.

And the Activity (BV-2 [20])?
Its Activity is “Active”.

What about the Activity (BV-2 [21]) of the same molecule?
The Activity was “Active”.

And the inhibition [22]?
The inhibition was “inactive”.

And the Activity (SW1573 [23])?
Its Activity is “Active”.
